# Experimental data collected from several papers.
# Compare with care: the assays were run in different laboratories.
# Target: Serine/threonine-protein kinase PAK 3 (PAK3, Homo sapiens, UniProt O75914)
SMILES,effect on,technique,concentration,remaining binding
CN(C)c1nccc(-c2cnc3ncccn23)n1,binding,,1 µM,100%
c1cncc(-c2cccc(Nc3nccc(NC4CCCCC4)n3)c2)c1,binding,competition with immobilised ligand,10 µM,38%
COc1cnc(Nc2cccc(S(N)(=O)=O)c2)nc1N1CCN(c2ccccc2)CC1,binding,competition with immobilised ligand,1 µM,100%
C[C@H](c1cccc(C#N)c1)n1cc(Cl)cc(C(N)=O)c1=N,cell-free assay,competition with immobilised ligand,1 µM,88%
Cc1cnc(Nc2ccc(C(=O)N3CCC(N4CCCC4)CC3)cc2)nc1-c1cc2ccccc2s1,binding,competition with immobilised ligand,1 µM,23%
CNC(=O)[C@@H]1CC[C@@H](n2c(-c3ccc4cnccc4c3)nc3ccc(C(=O)NCc4cccc(C(N)=O)c4)cc32)C1,binding,competition with immobilised ligand,1 µM,95%
O=C(Nc1ccc(Oc2ccc(F)cc2)cc1)N1CCc2ncccc2[C@H]1c1ccc(F)cc1,cell-free assay,competition with immobilised ligand,1 µM,100%
Cc1cnn2ncc(-c3ccnc(N(C)C)n3)c2c1,binding,,1 µM,100%
CCC(=N\O)/C(C)=C/c1ccc(F)cc1,cell-free assay,competition with immobilised ligand,1 µM,89%
Nc1ncc2c(n1)-c1c([nH]c3ccc(C#CC4CC4)cc13)CCCC2,binding,competition with immobilised ligand,1 µM,90%
N[C@@H]1CCN(c2nccc(-c3cnn4ncccc34)n2)C1,binding,,1 µM,99%
O=C(NCCCN1CCOCC1)c1ccc(Nc2ncc(Cl)c(-c3ccc(Cl)s3)n2)cc1,binding,competition with immobilised ligand,1 µM,77%
CC1CCCN1c1nccc(-c2cnn3ncccc23)n1 (centres unmarked),binding,,1 µM,100%
O=C(NCC1CCOCC1)c1n[nH]cc1NC(=O)c1c(F)cccc1F,binding,competition with immobilised ligand,1 µM,100%
CCS(=O)(=O)c1cc2cc(C[C@](O)(CC(C)(C)c3ccc(F)cc3C(N)=O)C(F)(F)F)[nH]c2cn1,cell-free assay,competition with immobilised ligand,1 µM,100%
C[C@H]1CCN(c2nccc(-c3cnn4ncccc34)n2)C1,binding,,1 µM,94%
CSc1cccnc1N1CCN(Cc2nc3ccccc3[nH]2)CC1,cell-free assay,competition with immobilised ligand,1 µM,87%
O=C(c1ccc(Nc2ncc(Cl)c(-c3ccc(Cl)s3)n2)cc1)N1CCC(N2CCCC2)CC1,binding,competition with immobilised ligand,1 µM,38%
O=C1NC(c2ccccn2)Sc2ccccc21 (centres unmarked),cell-free assay,competition with immobilised ligand,1 µM,83%
COc1ccnn2ncc(-c3ccnc(N(C)C)n3)c12,binding,,1 µM,100%
